According to ChEMBL document CHEMBL3132834, “Synthesis and biological activity of NOSH-naproxen (AVT-219) and NOSH-sulindac (AVT-18A) as potent anti-inflammatory agents with chemotherapeutic potential” (Medchemcomm, 2013):

Legend:
Serum [1] = experiment: Prodrug conversion in carrageenan-induced Wistar rat model assessed as sulfide species in serum at 467 mg/kg through gavage administered 1 hr prior to carrageenan-challenge; type: ADME, organism-based; set-up: dose 467 mg/kg; conditions: in vivo, po
Method in brief: (§1)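 Blood taken at the end of the carrageenan edema study from gavage-dosed rats (3 per group). Sulfide measured by the methylene blue method: plasma mixed with zinc acetate, trichloroacetic acid, N,N-dimethyl-p-phenylenediamine and FeCl₃ in 7.2M HCl, A670 read after 15 min. Run in duplicate against a NaHS calibration curve (1-250 μM). The read-out is total H₂S + HS⁻ + S²⁻.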

Rattus norvegicus [2] = experiment: Antiinflammatory activity in carrageenan-induced Wistar rat model assessed as inhibition of PGE2 level at 467 mg/kg through gavage administered 1 hr prior to carrageenan-challenge measured after 4 hrs (reference value: 95 +/- 7 pg/mL); type: functional
Rattus norvegicus [3] = experiment: Antiinflammatory activity in Wistar rat assessed as inhibition of carrageenan-induced paw volume at 467 mg/kg through gavage administered 1 hr prior to carrageenan-challenge measured after 4 hrs (reference value: 1.1 +/- 0.1 mL; type: functional
HT-29 [4] = experiment: Induction of human HT-29 cells assessed as assessed as early apoptotic cells at IC50 concentration after 24 hrs by propidium iodide staining-based flow cytometric analysis; type: functional
HT-29 [5] = experiment: Induction of human HT-29 cells assessed as assessed as early apoptotic cells at IC50 concentration after 12 hrs by propidium iodide staining-based flow cytometric analysis; type: functional
HT-29 [6] = experiment: Induction of human HT-29 cells assessed as assessed as early apoptotic cells at IC50 concentration after 6 hrs by propidium iodide staining-based flow cytometric analysis; type: functional
HT-29 [7] = experiment: Induction of human HT-29 cells assessed as assessed as early apoptotic cells at IC50 concentration after 3 hrs by propidium iodide staining-based flow cytometric analysis; type: functional
HT-29 [8] = experiment: Cell cycle arrest in human HT-29 cells assessed as accumulation at sub G2/M phase at IC50 concentration after 24 hrs by propidium iodide staining-based flow cytometric analysis (reference value: 27.7 +/- 42%); type: functional
HT-29 [9] = experiment: Cell cycle arrest in human HT-29 cells assessed as accumulation at S phase at IC50 concentration after 24 hrs by propidium iodide staining-based flow cytometric analysis (reference value: 31.7 +/- 3.7%); type: functional
HT-29 [10] = experiment: Cell cycle arrest in human HT-29 cells assessed as accumulation at G0/G1 phase at IC50 concentration after 24 hrs by propidium iodide staining-based flow cytometric analysis (reference value: 40.9 +/- 3.1%); type: functional
HT-29 [11] = experiment: Antiproliferative activity against human HT-29 cells assessed as reduction in PCNA expression at IC50 concentration after 24 hrs; type: functional
HT-29 [12] = experiment: Antiproliferative activity against human HT-29 cells assessed as reduction in PCNA expression at IC50 concentration; type: functional, cell-based; conditions: TDE = time-dependent effect
[13] = Selectivity ratio of IC50 for human BxPC3 cells to IC50 for human IMR90 cells; type: ADME, cell-based, IMR-90; conditions: BxPC3 cells versus IMR90 cells, read-out: Ratio IC50
[14] = Selectivity ratio of IC50 for human MCF7 cells to IC50 for human IMR90 cells; type: ADME, cell-based, IMR-90; conditions: MCF7 cells versus IMR90 cells, read-out: Ratio IC50
[15] = Selectivity ratio of IC50 for human Jurkat cells to IC50 for human IMR90 cells; type: ADME, cell-based; conditions: Jurkat cells versus IMR90 cells, read-out: Ratio IC50
[16] = Selectivity ratio of IC50 for human HT-29 cells to IC50 for human IMR90 cells; type: ADME, cell-based; conditions: HT-29 cells versus IMR90 cells, read-out: Ratio IC50
[17] = Selectivity ratio of IC50 for human BxPC3 cells to IC50 for human ACBRI 515 cells; type: ADME, cell-based, BXPC-3; conditions: BxPC3 cells versus ACBRI 515 cells, read-out: Ratio IC50
[18] = Selectivity ratio of IC50 for human MCF7 cells to IC50 for human HMEpC cells; type: ADME, cell-based; conditions: MCF7 cells versus HMEpC cells, read-out: Ratio IC50
[19] = Cytotoxicity against human ACBRI 515 cells assessed as growth inhibition after 24 hrs by MTT assay; type: cell-based; conditions: ACBRI-515, 24 h
Method in brief: (§2)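 Normal human cells: IMR-90 lung fibroblasts in EMEM with 10% heat-inactivated FCS and 2 mmol/L L-glutamine; primary pancreatic epithelial ACBRI 515 in serum-free medium with attachment factor; HMEpC in mammary epithelial growth medium. Exposed to a range of concentrations for 24 h; IC₅₀ from cell numbers. Mean ± SEM of 3 experiments in duplicate.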

[20] = Cytotoxicity against human HMEpC cells assessed as growth inhibition after 24 hrs by MTT assay; type: cell-based; method in brief: as §2
[21] = Cytotoxicity against human IMR90 cells assessed as growth inhibition after 24 hrs by MTT assay; type: cell-based; conditions: IMR-90, 24 h; method in brief: as §2
Jurkat [22] = experiment: Ratio of sulindac IC50 to compound IC50 for human Jurkat cells after 24 hrs by MTT assay; type: functional
Method in brief: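 Jurkat T cells grown in suspension in RPMI 1640 with 10% FCS. 30,000 cells/well added to serially diluted compounds in V-bottom plates, 24 h at 37°C in 5% CO₂. MTT (1.1 mg/mL) added for 4 h more, formazan dissolved in DMSO, A570 read. IC₅₀ from 5–7 experiments in triplicate; ratio is parent IC₅₀ over hybrid IC₅₀.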

[23] = (§3) Cytotoxicity against human BxPC3 cells assessed as growth inhibition after 24 hrs by MTT assay; type: functional, cell-based; conditions: BXPC-3, 24 h
Method in brief: (§4)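 Cells grown in 10% FCS medium: HT-29 in McCoy 5A; MCF-7 and BxPC-3 in DMEM. 50,000 cells/well exposed to a range of concentrations for 24 h. MTT added for 2 h at 37°C, formazan dissolved in 10% SDS/0.01 M HCl, A570 read. IC₅₀ from cell numbers; mean ± S.E.M. of 5–7 experiments in triplicate. Ratios are parent IC₅₀ over hybrid IC₅₀.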

BXPC-3 [24] = experiment: as §3; type: functional, cell-based; method in brief: as §4
MCF7 = experiment: Cytotoxicity against human MCF7 cells assessed as growth inhibition after 24 hrs by MTT assay; type: functional, cell-based; conditions: for IC50: MCF7, 24 h; method in brief: as §4
Jurkat [25] = experiment: Cytotoxicity against human Jurkat cells assessed as growth inhibition after 24 hrs by MTT assay; type: functional, cell-based
Method in brief: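 30,000 cells/well added to serially diluted compounds in V-bottom plates, 24 h at 37°C in 5% CO₂. MTT (1.1 mg/mL) added for 4 h more, formazan dissolved in DMSO, A570 read. IC₅₀ from 5–7 experiments in triplicate; ratio is parent IC₅₀ over hybrid IC₅₀.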

HT-29 [26] = experiment: Cytotoxicity against human HT-29 cells assessed as growth inhibition after 24 hrs by MTT assay; type: functional, cell-based; conditions: for IC50: HT-29, 24 h; method in brief: as §4
Serum [27] = experiment: Prodrug conversion in carrageenan-induced Wistar rat model assessed as sulfide species in serum at 188 mg/kg through gavage administered 1 hr prior to carrageenan-challenge; type: ADME, organism-based; set-up: dose 188 mg/kg; conditions: in vivo, po; method in brief: as §1
Rattus norvegicus [28] = experiment: Antiinflammatory activity in carrageenan-induced Wistar rat model assessed as inhibition of PGE2 level at 188 mg/kg through gavage administered 1 hr prior to carrageenan-challenge measured after 4 hrs (reference value: 95 +/- 7 pg/mL); type: functional
Rattus norvegicus [29] = experiment: Antiinflammatory activity in Wistar rat assessed as inhibition of carrageenan-induced paw volume at 188 mg/kg through gavage administered 1 hr prior to carrageenan-challenge measured after 4 hrs (reference value: 1.1 +/- 0.1 mL); type: functional
HT-29 [30] = experiment: Cell cycle arrest in human HT-29 cells assessed as accumulation at sub G2/M phase at IC50 concentration after 24 hrs by propidium iodide staining-based flow cytometric analysis (reference value: 28.7 +/- 2.1%); type: functional
HT-29 [31] = experiment: Cell cycle arrest in human HT-29 cells assessed as accumulation at S phase at IC50 concentration after 24 hrs by propidium iodide staining-based flow cytometric analysis (reference value: 29.2 +/- 3.3%); type: functional
HT-29 [32] = experiment: Cell cycle arrest in human HT-29 cells assessed as accumulation at G0/G1 phase at IC50 concentration after 24 hrs by propidium iodide staining-based flow cytometric analysis (reference value: 42.2 +/- 4%); type: functional
BXPC-3 [33] = experiment: Ratio of naproxen IC50 to compound IC50 for human BxPC3 cells after 24 hrs by MTT assay; type: functional
Serum [34] = experiment: Prodrug conversion in carrageenan-induced Wistar rat model assessed as sulfide species in serum at 200 mg/kg through gavage administered 1 hr prior to carrageenan-challenge; type: ADME, organism-based; set-up: dose 200 mg/kg; conditions: in vivo, po; method in brief: as §1
Rattus norvegicus [35] = experiment: Antiinflammatory activity in carrageenan-induced Wistar rat model assessed as inhibition of PGE2 level at 200 mg/kg through gavage administered 1 hr prior to carrageenan-challenge measured after 4 hrs (reference value: 95 +/- 7 pg/mL); type: functional
Rattus norvegicus [36] = experiment: Antiinflammatory activity in Wistar rat assessed as inhibition of carrageenan-induced paw volume at 200 mg/kg through gavage administered 1 hr prior to carrageenan-challenge measured after 4 hrs (reference value: 1.1 +/- 0.1 mL); type: functional

| SMILES | Activity (HT-29 [4]) | Activity (HT-29 [5]) | Activity (HT-29 [6]) | Activity (HT-29 [7]) | inhibition (INH) (HT-29 [11]) | inhibition (HT-29 [12]) | selectivity ratio [13] | selectivity ratio [14] | selectivity ratio [15] | selectivity ratio [16] | selectivity ratio [17] | selectivity ratio [18] | IC50 [19] | IC50 [20] | IC50 [21] | IC50 [23] | growth inhibition (GI) (BXPC-3 [24]) | IC50 (MCF7) | IC50 (Jurkat [25]) | IC50 (HT-29 [26]) | further results |
| --- | --- | --- | --- | --- | --- | --- | --- | --- | --- | --- | --- | --- | --- | --- | --- | --- | --- | --- | --- | --- | --- |
| CC1=C(CC(=O)Oc2ccc(OC(=O)CCCO[N+](=O)[O-])c(C(=O)Oc3ccc(-c4cc(=S)ss4)cc3)c2)c2cc(F)ccc2/C1=C\c1ccc([S+](C)[O-])cc1 (configuration not stated) | 39.4% | 23.2% | 10.1% | 2.8% | 50% | tde | 70 | 70 | 70 | 70 | > 200 | 150 | > 25 µM | 15.2 µM | 21.7 µM | 0.12 µM | Dose-dependent effect | 0.1 µM | 270 nM | 0.089 µM | Stability (Serum [1]): Stable; Activity (Rattus norvegicus [2]): 29 pg/mg; Activity (Rattus norvegicus [3]): 0.21 mL; Activity (HT-29 [8]): 59.8%; Activity (HT-29 [9]): 10.6%; Activity (HT-29 [10]): 29.6%; Ratio IC50 (Jurkat [22]): 2500; growth inhibition (GI) (MCF7): Dose-dependent effect; growth inhibition (GI) (Jurkat [25]): Dose-dependent effect; growth inhibition (GI) (HT-29 [26]): Dose-dependent effect |
| C[C@H](C(=O)Oc1ccc(-c2cc(=S)ss2)cc1)c1ccc2cc(OC(=O)CCCO[N+](=O)[O-])ccc2c1 | 59.2% | 31.9% | 25.3% | 9.2% | 50% | tde | 70 | 70 | 70 | 70 | 147 | 115 | 22 µM | 13.8 µM | 20 µM | 0.15 µM | Dose-dependent effect | 0.12 µM | 100 nM | 0.08 µM | Stability (Serum [27]): Stable; Activity (Rattus norvegicus [28]): 35 pg/mg; Activity (Rattus norvegicus [29]): 0.15 mL; Activity (HT-29 [30]): 19.5%; Activity (HT-29 [31]): 22.3%; Activity (HT-29 [32]): 58.2%; Ratio IC50 (BXPC-3 [33]): 16000; growth inhibition (GI) (MCF7): Dose-dependent effect; growth inhibition (GI) (Jurkat [25]): Dose-dependent effect; growth inhibition (GI) (HT-29 [26]): Dose-dependent effect |
| CC1=C(CC(=O)O)c2cc(F)ccc2/C1=C\c1ccc([S+](C)[O-])cc1 (configuration not stated) | – | – | – | – | – | – | – | – | – | – | – | – | – | – | – | 980 µM | – | 965 µM | 699000 nM | 800 µM | Stability (Serum [34]): Stable; Activity (Rattus norvegicus [35]): 12 pg/mg; Activity (Rattus norvegicus [36]): 0.22 mL |
| CC(=O)N[C@H](C(=O)O)C(C)(C)SN=O | – | – | – | – | – | – | – | – | – | – | – | – | – | – | – | – | – | – | – | 508 µM | – |
| COc1ccc2cc([C@H](C)C(=O)O)ccc2c1 [NAPROXEN] | – | – | – | – | – | – | – | – | – | – | – | – | – | – | – | 2450 µM | – | 2380 µM | – | 2600 µM | – |
| Oc1ccc(-c2cc(=S)ss2)cc1 | – | – | – | – | – | – | – | – | – | – | – | – | – | – | – | – | – | – | – | 35 µM | – |
